ChEMBL document CHEMBL3525903 (Drug Metab Dispos, 2013)

Assays:
Format in all cases: ADME, cell-based
[1] = target: T1, Solute carrier organic anion transporter family member 1B3 (Homo sapiens, UniProt Q9NPD5); test: Inhibition of OATP1B3 (unknown origin) expressed in HEK293 cells assessed as reduction of [3H]CCK8 substrate uptake at 100 uM by liquid scintillation counting; settings: hek293, 100 µM
T1 sequence (Q9NPD5 whole entry): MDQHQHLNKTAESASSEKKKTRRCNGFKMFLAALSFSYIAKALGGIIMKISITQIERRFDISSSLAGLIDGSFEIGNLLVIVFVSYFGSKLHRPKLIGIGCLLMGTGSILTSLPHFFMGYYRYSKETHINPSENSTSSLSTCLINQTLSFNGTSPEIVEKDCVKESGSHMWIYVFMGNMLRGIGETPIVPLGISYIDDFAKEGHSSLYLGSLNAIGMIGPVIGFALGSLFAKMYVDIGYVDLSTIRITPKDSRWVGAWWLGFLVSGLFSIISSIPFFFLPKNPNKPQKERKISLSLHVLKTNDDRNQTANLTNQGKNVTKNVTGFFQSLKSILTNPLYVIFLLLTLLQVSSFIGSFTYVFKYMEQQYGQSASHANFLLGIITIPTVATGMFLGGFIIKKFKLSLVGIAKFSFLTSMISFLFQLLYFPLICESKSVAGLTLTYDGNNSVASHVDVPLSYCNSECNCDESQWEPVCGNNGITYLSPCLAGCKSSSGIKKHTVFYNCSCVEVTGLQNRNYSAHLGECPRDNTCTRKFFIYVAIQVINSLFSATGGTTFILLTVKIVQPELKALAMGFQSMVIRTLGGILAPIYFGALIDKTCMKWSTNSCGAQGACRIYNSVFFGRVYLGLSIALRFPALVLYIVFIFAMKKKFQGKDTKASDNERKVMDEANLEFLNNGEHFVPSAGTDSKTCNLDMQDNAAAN
Method in brief: (§1)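 HEK293 cells transiently transfected with OAT, OATP or OCT plasmid (FuGENE6; 24 h, then 24 h more with sodium butyrate), or stable OCTN1/OCTN2 lines; vector-transfected cells as control. Washed, preincubated 15–60 min at 37 °C in modified Krebs-Henseleit/25 mM HEPES buffer. Uptake of radiolabelled substrate, 100 µM inhibitor. Cells lysed in NaOH and counted by scintillation; counts normalised to medium radioactivity and Lowry protein; vector uptake subtracted.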

[2] = target: T2, Solute carrier family 22 member 6 (Homo sapiens, UniProt Q4U2R8); test: Inhibition of OAT1 (unknown origin) expressed in HEK293 cells assessed as reduction of [3H]PAH substrate uptake at 100 uM by liquid scintillation counting; settings: hek293, 100 µM; method in brief: as §1
T2 sequence (Q4U2R8 whole entry): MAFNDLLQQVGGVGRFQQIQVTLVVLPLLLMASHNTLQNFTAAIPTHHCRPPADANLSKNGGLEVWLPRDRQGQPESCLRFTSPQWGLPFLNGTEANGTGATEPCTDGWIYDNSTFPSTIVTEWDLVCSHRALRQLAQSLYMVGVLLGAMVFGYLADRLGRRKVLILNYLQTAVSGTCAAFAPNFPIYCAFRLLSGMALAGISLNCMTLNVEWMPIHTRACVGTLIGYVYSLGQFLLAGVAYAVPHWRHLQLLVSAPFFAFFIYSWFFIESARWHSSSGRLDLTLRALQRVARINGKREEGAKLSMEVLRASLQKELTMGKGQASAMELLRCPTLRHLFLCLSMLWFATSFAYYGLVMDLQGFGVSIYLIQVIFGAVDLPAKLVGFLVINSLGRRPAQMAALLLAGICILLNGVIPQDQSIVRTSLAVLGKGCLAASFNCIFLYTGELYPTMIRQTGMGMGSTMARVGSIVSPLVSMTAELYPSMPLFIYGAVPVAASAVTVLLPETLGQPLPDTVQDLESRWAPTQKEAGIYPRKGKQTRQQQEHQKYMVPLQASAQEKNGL

[3] = target: T3, Solute carrier family 22 member 11 (Homo sapiens, UniProt Q9NSA0); test: Inhibition of OAT4 (unknown origin) expressed in HEK293 cells assessed as reduction of [3H]E-sul substrate uptake at 100 uM by liquid scintillation counting; settings: hek293, 100 µM; method in brief: as §1
T3 sequence (Q9NSA0 whole entry): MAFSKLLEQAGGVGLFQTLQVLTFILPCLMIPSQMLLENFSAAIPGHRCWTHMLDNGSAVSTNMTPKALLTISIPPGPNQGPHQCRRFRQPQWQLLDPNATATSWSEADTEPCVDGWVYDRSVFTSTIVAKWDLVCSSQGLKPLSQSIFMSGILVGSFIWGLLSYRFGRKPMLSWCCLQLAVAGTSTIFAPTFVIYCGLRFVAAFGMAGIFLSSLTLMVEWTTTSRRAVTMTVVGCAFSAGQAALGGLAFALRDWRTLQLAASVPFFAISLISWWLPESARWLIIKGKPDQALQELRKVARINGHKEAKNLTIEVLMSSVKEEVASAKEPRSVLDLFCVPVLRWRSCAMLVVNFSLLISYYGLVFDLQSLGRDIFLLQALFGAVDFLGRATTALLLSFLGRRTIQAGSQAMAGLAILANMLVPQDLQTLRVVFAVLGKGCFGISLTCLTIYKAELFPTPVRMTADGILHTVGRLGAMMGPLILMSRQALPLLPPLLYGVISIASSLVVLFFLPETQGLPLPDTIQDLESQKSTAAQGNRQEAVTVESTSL

[4] = target: T4, Organic anion transporter 3 (Homo sapiens, UniProt Q8TCC7); test: Inhibition of OAT3 (unknown origin) expressed in HEK293 cells assessed as reduction of [3H]E-sul substrate uptake by liquid scintillation counting
T4 sequence (Q8TCC7 whole entry): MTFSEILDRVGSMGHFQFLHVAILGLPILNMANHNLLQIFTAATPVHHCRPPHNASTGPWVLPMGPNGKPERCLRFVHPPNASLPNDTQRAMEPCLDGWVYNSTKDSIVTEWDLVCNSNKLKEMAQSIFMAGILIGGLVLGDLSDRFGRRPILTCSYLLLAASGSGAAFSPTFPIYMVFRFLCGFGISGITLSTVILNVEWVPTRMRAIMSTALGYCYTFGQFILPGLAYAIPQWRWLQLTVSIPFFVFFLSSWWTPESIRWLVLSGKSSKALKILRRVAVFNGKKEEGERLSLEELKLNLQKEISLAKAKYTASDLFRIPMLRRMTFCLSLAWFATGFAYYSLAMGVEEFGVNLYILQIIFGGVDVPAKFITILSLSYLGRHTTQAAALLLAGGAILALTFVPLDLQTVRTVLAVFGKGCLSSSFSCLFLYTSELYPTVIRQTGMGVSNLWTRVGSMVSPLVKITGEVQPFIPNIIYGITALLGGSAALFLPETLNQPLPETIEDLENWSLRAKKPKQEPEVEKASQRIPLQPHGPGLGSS

[5] = tested on: P-glycoprotein; test: Permeability assessed as human P-glycoprotein-mediated active membrane transport by measuring basolateral to apical side expressed in pig LLC-PK1 cells by Transwell experiment/liquid scintillation counting; settings: read-out: permeability

CC#CCn1c(N2CCC[C@@H](N)C2)nc2c1c(=O)n(Cc1nc(C)c3ccccc3n1)c(=O)n2C [LINAGLIPTIN]
inhibition (INH) [1]: 3.39% | inhibition (INH) [2]: 1.07% | inhibition (INH) [3]: 0% | IC50 [4]: > 100 µM | Papp B→A [5]: 274 nm/s
